The results in this text go back to ChEMBL document CHEMBL1154178, “Puupehanol, a sesquiterpene-dihydroquinone derivative from the marine sponge Hyrtios sp” (Bioorg Med Chem Lett, 2009).

What is called IC50 is the concentration needed to halve the response being measured. Low values mean greater potency in that assay, high ones weaker potency in that assay. By MFC is commonly meant the lowest tested concentration that kills the fungus rather than only halting it. For orientation: MIC means the lowest concentration that inhibits growth of the organism. A low value points to a more susceptible organism.

Holding throughout (type): functional, organism-based
Assay [1] concerns Cryptococcus neoformans. As to the kind of experiment: Antifungal activity against Cryptococcus neoformans ATCC 90113 after 72 hrs by two fold serial dilution technique. Conditions: ATCC 90113, 72 h. Summed up: (§1)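 Top concentration in the dilution series was 20 µg/mL.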
The test system of assay [2] is Candida albicans. In words: Antifungal activity against Candida albicans ATCC 90028 after 48 hrs by two fold serial dilution technique at 20 ug/mL. Summed up: as §1
For assay [3], the system named is Pichia kudriavzevii. In words: Antifungal activity against Candida krusei ATCC 6258 after 48 hrs by two fold serial dilution technique at 20 ug/mL. Summed up:
as §1

Assay [4] concerns Nakaseomyces glabratus. As to the kind of experiment: Antifungal activity against Candida glabrata ATCC 90030 after 48 hrs by two fold serial dilution technique at 20 ug/mL. Summed up: as §1
The test system of assay [5] is Aspergillus fumigatus. As to the kind of experiment: Antifungal activity against Aspergillus fumigatus ATCC 90906 after 48 hrs by two fold serial dilution technique at 20 ug/mL. In short, it runs like this: as §1
Assay [6] concerns Candida albicans. In words: Antifungal activity against Candida albicans ATCC 90028 after 48 hrs by two fold serial dilution technique. As to conditions: ATCC 90028, 48 h.
The test system of assay [7] is Pichia kudriavzevii. In words: Antifungal activity against Candida krusei ATCC 6258 after 48 hrs by two fold serial dilution technique. As to conditions: ATCC 6258, 48 h.
For assay [8], the system named is Nakaseomyces glabratus. As to the kind of experiment: Antifungal activity against Candida glabrata ATCC 90030 after 48 hrs by two fold serial dilution technique. As to conditions: ATCC 90030, 48 h. Summed up:
as §1

The subject of assay [9] is Aspergillus fumigatus. In words: Antifungal activity against Aspergillus fumigatus ATCC 90906 after 48 hrs by two fold serial dilution technique.
The test system of assay [10] is Cryptococcus neoformans. In words: Antifungal activity against Cryptococcus neoformans ATCC 90113 after 72 hrs by two fold serial dilution technique at 20 ug/mL. Summed up:
as §1

SMILES strings stand for the structures. Values after ≈ are worked out from the molar mass of the structure shown. Active and inactive are the calls of the source. No cut-off for these calls is given here.

Regarding `CC1(C)CCC[C@]2(C)[C@H]3C=C4C(=CC(=O)C(O)=C4Cl)O[C@@]3(C)CC[C@@H]12` [CHLOROPUUPEHENONE], in the assay on Cryptococcus neoformans [1], it took 5.73 µg/mL (≈ 15.8 µM) to reach half-maximal inhibition (IC50). The molecule further came in with an MFC against Cryptococcus neoformans [1] of 20 µg/mL (≈ 55.1 µM). For the same molecule, the MIC with Cryptococcus neoformans [1] stood at 10 µg/mL (≈ 27.6 µM). Besides, the result in the assay on Candida albicans [2], in the assay with Pichia kudriavzevii [3], in the assay on Nakaseomyces glabratus [4] and in the assay on Aspergillus fumigatus [5] was inactive.

On to `CC1(C)CCC[C@]2(C)[C@H]3C=C4C=C(O)C(=O)C=C4O[C@@]3(C)CC[C@@H]12` [PUUPEHENONE], for which the half-inhibitory concentration (IC50) in the assay with Cryptococcus neoformans [1] came out at 0.38 µg/mL (≈ 1.16 µM); in the assay on Candida albicans [6] it was 3.02 µg/mL (≈ 9.19 µM); in the assay on Pichia kudriavzevii [7], 1.49 µg/mL (≈ 4.54 µM); in the assay on Nakaseomyces glabratus [8] it was 2.67 µg/mL (≈ 8.13 µM); in the assay with Aspergillus fumigatus [9] (ATCC 90906, 48 h), 5.63 µg/mL (≈ 17.1 µM). Further, the MFC with Cryptococcus neoformans [1] was found to be 1.25 µg/mL (≈ 3.81 µM); in the assay on Candida albicans [6], 10 µg/mL (≈ 30.4 µM); in the assay with Pichia kudriavzevii [7] it was 2.5 µg/mL (≈ 7.61 µM); with Nakaseomyces glabratus [8], 10 µg/mL (≈ 30.4 µM). The MIC in the assay with Cryptococcus neoformans [1] was 0.63 µg/mL (≈ 1.92 µM); against Candida albicans [6] it was 10 µg/mL (≈ 30.4 µM); against Pichia kudriavzevii [7], 2.5 µg/mL (≈ 7.61 µM); in the assay with Nakaseomyces glabratus [8] it was 10 µg/mL (≈ 30.4 µM); with Aspergillus fumigatus [9] (ATCC 90906, 48 h), 10 µg/mL (≈ 30.4 µM). The MFC entry in the assay with Aspergillus fumigatus [9] was “inactive”.

For `CC1(C)CCC[C@]2(C)[C@H]3C=C4C(=CC(=O)[C@H](O)[C@@H]4O)O[C@@]3(C)CC[C@@H]12`, the outcome in the assay on Cryptococcus neoformans [10], in the assay with Candida albicans [2], in the assay on Pichia kudriavzevii [3], in the assay with Nakaseomyces glabratus [4] and with Aspergillus fumigatus [5] was inactive.

In the case of `C[C@@H]1[C@H](O)[C@@H](C)/C=C/C=C/C=C/C=C/C=C/C=C/C=C/[C@H](O[C@@H]2O[C@H](C)[C@@H](O)[C@H](N)[C@@H]2O)C[C@@H]2O[C@](O)(C[C@@H](O)C[C@@H](O)[C@H](O)CC[C@@H](O)C[C@@H](O)CC(=O)O[C@H]1C)C[C@H](O)[C@H]2C(=O)O` [AMPHOTERICIN B], the IC50 in the assay on Cryptococcus neoformans [1] was 0.34 µg/mL (≈ 0.368 µM); with Candida albicans [6], 0.26 µg/mL (≈ 0.281 µM); in the assay on Pichia kudriavzevii [7], 0.699 µg/mL (≈ 0.756 µM); with Nakaseomyces glabratus [8], 0.29 µg/mL (≈ 0.314 µM); with Aspergillus fumigatus [9] (ATCC 90906, 48 h) it was 1.02 µg/mL (≈ 1.1 µM). For the same molecule, the MFC against Cryptococcus neoformans [1] came out at 0.63 µg/mL (≈ 0.682 µM); in the assay with Nakaseomyces glabratus [8] it was 0.63 µg/mL (≈ 0.682 µM); with Aspergillus fumigatus [9] (ATCC 90906, 48 h) it was 5 µg/mL (≈ 5.41 µM). The minimal inhibitory concentration (MIC) in the assay on Cryptococcus neoformans [1] and with Nakaseomyces glabratus [8] was 0.63 µg/mL (≈ 0.682 µM) each time.
